Test results taken from ChEMBL document CHEMBL1143257, “Structure-activity relationships of novel HIV-1 protease inhibitors containing the 3-amino-2-chlorobenzoyl-allophenylnorstatine structure” (Bioorg Med Chem, 2008).

Tests used:
[1] = system: Human immunodeficiency virus 1; experiment: Antiviral activity against HIV1 3B; format: functional, organism-based; conditions: Human immunodeficiency virus 1, 3B
[2] = system: Human immunodeficiency virus 1; experiment: Antiviral activity against HIV1 3B in presence of 50% human serum; format: functional, organism-based; conditions: Human immunodeficiency virus 1, 3B
[3] = AUC in Beagle dog at 15 mg/kg, po; format: ADME, organism-based, Canis lupus familiaris; parameters: dose 15 mg/kg, route oral; conditions: plasma
[4] = Cmax in Beagle dog at 15 mg/kg, po; format: ADME, organism-based, Canis lupus familiaris; parameters: dose 15 mg/kg, route oral; conditions: in vivo
[5] = Tmax in Beagle dog at 15 mg/kg, po; format: ADME, organism-based, Canis lupus familiaris; parameters: dose 15 mg/kg, route oral; conditions: in vivo
[6] = Volume of distribution at steady state in Beagle dog at 15 mg/kg, iv; format: ADME, organism-based, Canis lupus familiaris; parameters: dose 15 mg/kg, route intravenous; conditions: in vivo, read-out: Vdss
[7] = Plasma clearance in Beagle dog at 15 mg/kg, iv; format: ADME, organism-based, Canis lupus familiaris; parameters: dose 15 mg/kg, route intravenous
[8] = Oral bioavailability in Beagle dog at 15 mg/kg; format: ADME, organism-based, Canis lupus familiaris; conditions: in vivo
[9] = Plasma concentration in Beagle dog at 15 mg/kg, po after 12 hrs; format: ADME, organism-based, Canis lupus familiaris; parameters: dose 15 mg/kg, route oral
[10] = AUC in Beagle dog at 15 mg/kg, po co-administered with 7.5 mg/kg of ritonavir, po; format: ADME, organism-based, Canis lupus familiaris; conditions: plasma
[11] = system: Human immunodeficiency virus 1; experiment: Ratio of EC50 for HIV1 mutant strain 5 to EC50 for wild type HIV1; format: functional
[12] = system: Human immunodeficiency virus 1; experiment: Ratio of EC50 for HIV1 mutant strain 6 to EC50 for wild type HIV1; format: functional
[13] = system: Human immunodeficiency virus 1; experiment: Ratio of EC50 for HIV1 mutant strain 7 to EC50 for wild type HIV1; format: functional
How it was run: (§1)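 PhenoSense phenotypic assay. Strain 7 protease mutations include T4A, L10I, K20R, L23I, L33F, E35D, M36I, K43T, M46L. EC50 in µM. Fold change is versus the wild-type EC50.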

[14] = Metabolic stability in human liver microsomes assessed as compound remaining at 5 uM in presence of NADPH by RP-HPLC; format: ADME, Microsome; conditions: read-out: Stability
How it was run: (§2)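 Test drug at 5 µM incubated with liver microsomes (0.5 mg/ml) plus cofactor (1 mM NADPH or 5 mM UDPGA) at 37 °C for 30 min. Residual drug measured by RP-HPLC. Values are the mean percent remaining of duplicates.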

[15] = Metabolic stability in human liver microsomes assessed as compound remaining at 5 uM in presence of UDPGA by RP-HPLC; format: ADME, Microsome; conditions: read-out: Stability; how it was run: as §2
Protease = Protease (Human immunodeficiency virus 1, UniProt Q9YQ12); experiment: Inhibition of HIV1 protease
Chain of Protease (Q9YQ12 whole entry): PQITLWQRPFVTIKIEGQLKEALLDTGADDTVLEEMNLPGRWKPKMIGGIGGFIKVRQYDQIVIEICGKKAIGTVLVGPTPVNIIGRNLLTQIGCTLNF

[16] = Cmax in Beagle dog at 15 mg/kg, po co-administered with 7.5 mg/kg of ritonavir, po; format: ADME, organism-based, Canis lupus familiaris; parameters: dose 15 mg/kg, route oral; conditions: in vivo
[17] = Tmax in Beagle dog at 15 mg/kg, po co-administered with 7.5 mg/kg of ritonavir, po; format: ADME, organism-based, Canis lupus familiaris; conditions: in vivo
[18] = Plasma concentration in Beagle dog at 15 mg/kg, po after 12 hrs co-administered with 7.5 mg/kg of ritonavir, po; format: ADME, organism-based, Canis lupus familiaris
Liver [19] = experiment: Metabolic stability in dog liver microsomes assessed as compound remaining in presence of NADPH by RP-HPLC; format: ADME, Canis lupus familiaris, Microsome; how it was run: as §2
Liver [20] = experiment: Metabolic stability in dog liver microsomes assessed as compound remaining in presence of UDPGA by RP-HPLC; format: ADME, Canis lupus familiaris, Microsome; how it was run: as §2
[21] = Metabolic stability in rat liver microsomes assessed as compound remaining at 5 uM by RP-HPLC; format: ADME, Microsome; conditions: read-out: Stability; how it was run: as §2
[22] = Metabolic stability in rat liver microsomes assessed as compound remaining at 5 uM in presence of 0.5 uM ritonavir by RP-HPLC; format: ADME, Microsome; conditions: with ritonavir 0.5 uM, read-out: Stability
[23] = Metabolic stability in rat liver microsomes assessed as compound remaining at 5 uM in presence of 2.5 uM ritonavir by RP-HPLC; format: ADME, Microsome; conditions: with ritonavir 2.5 uM, read-out: Stability
[24] = Metabolic stability in dog liver microsomes assessed as compound remaining at 5 uM by RP-HPLC; format: ADME, Canis lupus familiaris, Microsome; conditions: read-out: Stability; how it was run: as §2
[25] = Metabolic stability in dog liver microsomes assessed as compound remaining at 5 uM in presence of 0.5 uM ritonavir by RP-HPLC; format: ADME, Canis lupus familiaris, Microsome; conditions: with ritonavir 0.5 uM, read-out: Stability
[26] = Metabolic stability in dog liver microsomes assessed as compound remaining at 5 uM in presence of 2.5 uM ritonavir by RP-HPLC; format: ADME, Canis lupus familiaris, Microsome; conditions: with ritonavir 2.5 uM, read-out: Stability
[27] = Metabolic stability in human liver microsomes assessed as compound remaining at 5 uM by RP-HPLC; format: ADME, Microsome; conditions: read-out: Stability; how it was run: as §2
[28] = Metabolic stability in human liver microsomes assessed as compound remaining at 5 uM in presence of 0.5 uM ritonavir by RP-HPLC; format: ADME, Microsome; conditions: with ritonavir 0.5 uM, read-out: Stability
[29] = Metabolic stability in human liver microsomes assessed as compound remaining at 5 uM in presence of 2.5 uM ritonavir by RP-HPLC; format: ADME, Microsome; conditions: with ritonavir 2.5 uM, read-out: Stability
[30] = system: Human immunodeficiency virus 1; experiment: Antiviral activity against wild type HIV1; format: functional, organism-based
[31] = system: Human immunodeficiency virus 1; experiment: Antiviral activity against HIV1 mutant strain 1; format: functional, organism-based
How it was run: (§3)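 PhenoSense phenotypic susceptibility assay on multi-drug-resistant clinical HIV-1 protease variant strains, run in parallel with a wild-type reference. EC50 read in µM. Fold change is mutant EC50 divided by wild-type EC50.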

[32] = system: Human immunodeficiency virus 1; experiment: Antiviral activity against HIV1 mutant strain 2; format: functional, organism-based
How it was run: (§4)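 PhenoSense phenotypic assay. Strain 2 protease carries L10I, G16A, K45V, F53L, I54V, K55N, D60E, L63P, A71V, I72K, V77I, V82F, I84V, L90M, I93L. EC50 in µM. Fold change is versus the wild-type EC50.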

[33] = system: Human immunodeficiency virus 1; experiment: Antiviral activity against HIV1 mutant strain 3; format: functional, organism-based
[34] = system: Human immunodeficiency virus 1; experiment: Antiviral activity against HIV1 mutant strain 4; format: functional, organism-based
[35] = system: Human immunodeficiency virus 1; experiment: Antiviral activity against HIV1 mutant strain 5; format: functional, organism-based
[36] = system: Human immunodeficiency virus 1; experiment: Antiviral activity against HIV1 mutant strain 6; format: functional, organism-based
[37] = system: Human immunodeficiency virus 1; experiment: Antiviral activity against HIV1 mutant strain 7; format: functional, organism-based; how it was run: as §1
[38] = system: Human immunodeficiency virus 1; experiment: Ratio of EC50 for HIV1 mutant strain 1 to EC50 for wild type HIV1; format: functional; how it was run: as §3
[39] = system: Human immunodeficiency virus 1; experiment: Ratio of EC50 for HIV1 mutant strain 2 to EC50 for wild type HIV1; format: functional; how it was run: as §4
[40] = system: Human immunodeficiency virus 1; experiment: Ratio of EC50 for HIV1 mutant strain 3 to EC50 for wild type HIV1; format: functional
[41] = system: Human immunodeficiency virus 1; experiment: Ratio of EC50 for HIV1 mutant strain 4 to EC50 for wild type HIV1; format: functional
[42] = system: Human immunodeficiency virus 1; experiment: Antiviral activity against multidrug resistant HIV1; format: functional, organism-based; how it was run: as §3

COc1cccc(C[C@H](NC(=O)c2cccc(N)c2Cl)[C@H](O)C(=O)N2CSC(C)(C)[C@H]2C(=O)NCc2c(C)cccc2C)c1
EC50 [1]: 4 nM | EC50 [2]: 6 nM | AUC [3]: 15.6 µM·h | Cmax [4]: 2800 nM | Tmax [5]: 2 h | Vd [6]: 1.3 L/kg | clearance [7]: 18.3 mL/min/kg | bioavailability [8]: 71% | concentration at 12 h [9]: 130 nM | AUC [10]: 52.8 µM·h | Ratio EC50 [11]: 38 | Ratio EC50 [12]: 17 | Ratio EC50 [13]: 7 | remaining at 5 µM [14]: 64% | remaining at 5 µM [15]: > 95% | Ki (Protease): 0.134 nM | Cmax [16]: 5300 nM | Tmax [17]: 3 h | concentration at 12 h [18]: 2950 nM | Stability (Liver [19]): 47% | Stability (Liver [20]): > 95% | remaining at 5 µM [21]: 21% | remaining at 5 µM [22]: 41% | remaining at 5 µM [23]: 55% | remaining at 5 µM [24]: 36% | remaining at 5 µM [25]: 90% | remaining at 5 µM [26]: > 95% | remaining at 5 µM [27]: 49% | remaining at 5 µM [28]: 93% | remaining at 5 µM [29]: > 95% | EC50 [30]: 5.6 nM | EC50 [31]: 150 nM | EC50 [32]: 106 nM | EC50 [33]: 122 nM | EC50 [34]: 22 nM | EC50 [35]: 214 nM | EC50 [36]: 96 nM | EC50 [37]: 42 nM | Ratio EC50 [38]: 27 | Ratio EC50 [39]: 19 | Ratio EC50 [40]: 22 | Ratio EC50 [41]: 4 | IC50 [42]: 22 nM

Cc1ccccc1CNC(=O)[C@H]1N(C(=O)[C@@H](O)[C@H](Cc2ccccc2)NC(=O)c2cccc(O)c2C)CSC1(C)C
EC50 [1]: 26 nM | EC50 [2]: 52 nM | AUC [3]: 6.5 µM·h | Cmax [4]: 3100 nM | Tmax [5]: 0.5 h | Vd [6]: 1.6 L/kg | clearance [7]: 15 mL/min/kg | bioavailability [8]: 25% | concentration at 12 h [9]: 30 nM | remaining at 5 µM [14]: 27% | remaining at 5 µM [15]: 55% | Ki (Protease): 0.035 nM | Stability (Liver [19]): 49% | Stability (Liver [20]): 91% | remaining at 5 µM [21]: 12% | remaining at 5 µM [22]: 16% | remaining at 5 µM [23]: 31% | remaining at 5 µM [24]: 46% | remaining at 5 µM [25]: 92% | remaining at 5 µM [26]: 93% | remaining at 5 µM [27]: 13% | remaining at 5 µM [28]: 56% | remaining at 5 µM [29]: 59%
